CHO parental Ca: ATP-evoked calcium signal inhibitors, parental CHO, primary screen, counter-screen for OX1R antagonist project, cell-based, fluorescence, Fluo-8 calcium dye. parental CHO-K1, ATP-induced calcium, Fluo-8 fluorescence. inhibition, % at 5.6 µM. hit rate 0.63% among 330,000. AID 463079, 2010;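 active = inhibition above that plate's mean sample inhibition plus 3 SD, cut at about 26% in these data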;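 note: 0% = ATP-challenged DMSO wells and 100% = DMSO wells without ATP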
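Assay system – parental CHO cells · Reagent – ATP stimulus · Detection – intracellular calcium via Fluo-8 no-wash fluorescent dye · Evaluation – percent inhibition of ATP-evoked calcium rise, normalized to controls · Controls – ATP wells versus no-ATP DMSO wells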
OX1R antag-1: antagonists of human orexin 1 receptor (OX1R); Orexin/Hypocretin receptor type 1 (Homo sapiens), O43613; OX1R-expressing cells, FRET antagonist read-out; AID 485270, 2010; hit rate 1.8% among 330,000; inhibition, % at 6.6 µM; in the data active = inhibition mostly above about 38%, no sharp cut-off; inactive = mostly below about 40%;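 note: 0% = agonist challenge alone and 100% = reference antagonist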
TAAR1 antagonist: human TAAR1 antagonists, primary screen, Fluo-8 calcium fluorescence, CHO RD-HGA16 cells; Trace amine-associated receptor 1 (Homo sapiens), Q96RJ0; antagonist; inhibition, % at 3 µM; hit rate 1.5% among 360,000; AID 624466, 2012;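 active = inhibition above a per-plate cutoff, the mean inhibition of test compounds on that plate plus 3 SD, cut at about 49% in these data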;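 note: 0% = DMSO plus EC80 beta-PEA response and 100% = DMSO alone without agonist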
Target sequence (Q96RJ0 whole entry, looked up): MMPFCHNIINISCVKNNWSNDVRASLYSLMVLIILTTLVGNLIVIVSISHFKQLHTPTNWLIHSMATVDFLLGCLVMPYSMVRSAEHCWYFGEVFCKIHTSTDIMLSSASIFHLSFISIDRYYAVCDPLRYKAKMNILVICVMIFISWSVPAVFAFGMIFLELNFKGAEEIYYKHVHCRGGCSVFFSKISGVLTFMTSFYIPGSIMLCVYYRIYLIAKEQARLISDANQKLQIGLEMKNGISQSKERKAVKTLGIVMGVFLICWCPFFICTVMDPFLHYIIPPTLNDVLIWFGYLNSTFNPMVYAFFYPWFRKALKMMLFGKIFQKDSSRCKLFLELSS
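Assay system: CHO-derived RD-HGA16 cells stably expressing human TAAR1 plus Gα16. Timing: 140 s kinetic read after compound, 140 s after agonist. Technique: kinetic Fluo-8 calcium fluorescence measurement. Measure: % inhibition of agonist calcium response.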
TAAR1 agonist: human TAAR1 agonists, primary screen, Fluo-8 calcium fluorescence, CHO RD-HGA16 cells; Trace amine-associated receptor 1 (Homo sapiens), Q96RJ0; vehicle wells 0%, saturating PEA agonist 100%; activation, % at 3 µM; hit rate 0.99% among 360,000;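 active = activation above the mean activation of all test compounds in the run plus 3 SD, cut at about 38% in these data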
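Test system: RD-HGA16 (CHO) cells co-expressing Gα16 and hTAAR1; dosing: one-point dosing at 3 µM (nominal); timing: 17-24 h seeding, 75 min 37 °C dye, 30 min RT; signal: kinetic Fluo-8 calcium fluorescence; read-out basis: % activation relative to PEA EC100 response; controls: DMSO and PEA EC100; replicates: n 1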
OX1R antag-2: OX1R (HCRTR1) antagonists, primary screen, fluorescence, CHO/OX1R cells, Fluo-8 calcium, orexin A; Orexin/Hypocretin receptor type 1 (Homo sapiens), O43613; Fluo-8 calcium fluorescence; inhibition, % at 5 µM; hit rate 0.43% among 330,000; AID 434989, 2010;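 active = inhibition above its plate's threshold, mean inhibition of all tested compounds on the plate plus 3 SD, cut at about 37% in these data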;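 note: 0% = orexin A challenge wells and 100% = SB-334867-A antagonist wells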
GPR7 antag: GPR7 receptor antagonists, primary screen, cell-based, fluorescence, single concentration | Neuropeptides B/W receptor type 1 (Homo sapiens), P48145 | GPR7-expressing cells, fluorescence antagonist assay | inhibition, % at 4.4 µM | hit rate 1.1% among 290,000 | AID 1861, 2009; in the data active = inhibition above about 16%, passing the limit was not always enough;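 note: cells stimulated with the agonist NPW; 0% = agonist with vehicle and 100% = vehicle without agonist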
nonsel antag count: nonselective antagonists in TAAR1 counter-screen cells, counter-screen for hTAAR1 antagonist project, cell-based, fluorescence, calcium; counterscreen cell line, antagonist mode; hit rate 77% among 2,400; shares compounds with TAAR1 antagonist; AID 651780, 2012; inhibition, % at 3 µM; in the data active = inhibition above about 22%;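 note: CHO-Ga16 host cells stimulated with ATP at an EC80 level; 0% = agonist EC80 plus vehicle and 100% = vehicle without agonist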
TAAR1 ant conf: human TAAR1 antagonists, retest of hits, confirmation, cell-based, fluorescence. shares compounds with TAAR1 antagonist. TAAR1-expressing cells, fluorescence antagonist read-out. inhibition, % at 3 µM. hit rate 40% among 2,400. AID 651785, 2012; in the data active = inhibition above about 49%;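 note: CHO-Ga16 host cells challenged with agonist PEA near its EC80; 0% = agonist at EC80 plus vehicle and 100% = vehicle with no agonist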
Ga16 ag counter: calcium activation in Ga16-expressing cells, counter-screen for TAAR1 antagonist project, cell-based, fluorescence; shares compounds with TAAR1 antagonist; agonist counterscreen; activation, % at 3 µM; hit rate 18% among 2,400; AID 651953, 2012; in the data active = activation above about 12%;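 note: 0% = vehicle wells and 100% = saturating stimulus response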
TAAR1 ag counter: TAAR1 activation by candidate antagonists – cell-based, fluorescence, counter-screen for TAAR1 antagonist project. shares compounds with TAAR1 antagonist. hTAAR1 cell line, agonist mode. activation, % at 3 µM. hit rate 2% among 2,400. AID 651955, 2012; in the data active = activation above about 37%;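 note: CHO cells stably expressing TAAR1 with calcium dye readout; 0% = DMSO vehicle and 100% = full agonist response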
Numbers without * were called inactive; . = not tested or not shown. An excerpt weighted towards active compounds, which were near 4.6% of everything screened.

SMILES	CHO parental Ca	OX1R antag-1	TAAR1 antagonist	TAAR1 agonist	OX1R antag-2	GPR7 antag	nonsel antag count	TAAR1 ant conf	Ga16 ag counter	TAAR1 ag counter
CN(Cc1ccccc1)C(=O)c1ncn(Cc2ccccc2)c1C(=O)N(C)Cc1ccccc1	-24	24	64*	29	-8	.	29*	56*	12*	9
C[C@]12C[C@H](O)[C@@H]3c4ccc(O)cc4CCC3[C@@H]1CCC2=O (some centres not stated)	-2	14	-17	1	-10	-11	.	.	.	.
Cc1nc(-c2ccc(F)cc2)c(CC(=O)N2CCN(S(=O)(=O)c3cccc(Cl)c3)CC2)s1	-29	6	51*	4	-32	.	25*	35	5	2
CC1=CC(C)(C)N(S(=O)(=O)c2ccc(F)cc2)c2ccccc21	-17	29	-10	4	-14	-3	.	.	.	.
Cc1ccc(/C=C(/NC(=O)c2ccccc2)C(=O)NCCc2c[nH]c3ccccc23)o1	-16	41	58*	17	4	8	25*	42	8	8
C[C@@H]1COc2cc(N3CCCC3)ccc2S(=O)(=O)N1	.	.	27	-1	.	.	.	.	.	.
O=C1CN(S(=O)(=O)c2ccc(F)cc2)CC(=O)N1CCc1ccccc1	.	.	.	.	.	1	.	.	.	.
Cc1cc2c(nc1C)CCCN2S(=O)(=O)c1ccc(F)cc1	.	.	1	-1	.	.	.	.	.	.
CC(C)(C)OC(=O)NCCCC[C@H](NC(=O)c1nc[nH]c1C(=O)N1CCN(C(=O)OC(C)(C)C)CC1)C(=O)OC(C)(C)C	-17	-1	50*	14	-39	-13	17	39	6	8
Cc1c(C(=O)N2CCN(c3ccccc3)CC2)oc2c1C(=O)CC(C)(C)C2	-16	16	67*	11	-15	-18	30*	53*	8	7
O=C1c2c(-c3ccc(Br)cc3)noc2CCN1Cc1cn(C2CCCC2)nn1	.	.	-34	1	.	.	.	.	.	.
CN1CCN(c2ncnc3sc(-c4ccccc4)cc23)CC1	-17	8	11	2	-18	0	.	.	.	.
Cc1ccc(C)c(S(=O)(=O)N2CCN(C(=O)Cc3sc(C)nc3-c3ccc(F)cc3)CC2)c1	.	.	59*	7	.	.	23*	37	5	1
CC(C)CCNC(=O)C(c1ccc(O)cc1)N(Cc1cccs1)C(=O)C1COc2ccccc2O1 (configuration not stated)	-20	20	57*	5	-11	-8	27*	54*	4	1
COc1ccccc1NS(=O)(=O)c1cc(NC(=O)C(C)(C)C)ccc1N1CCOCC1	-19	14	72*	20	-23	.	29*	58*	10	10
COc1ccc(/C=N/NC(=O)c2cc3c(ccc4ccccc43)o2)cc1OC	.	.	53*	7	.	-12	28*	36	7	3
